In the library only some 0.6% were active in any assay of this set; here they are far more common.
TNAP act hi DEA: TNAP (human) activation, high acceptor; purified TNAP, CDP-star luminescence, 1 M DEA, 30 min; stronger effect = higher value; 0 = EDTA background, 1 = DMSO-only activity; AID 1136; 200,000 tested, under 10 active; activation factor at 20 µM;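 active = activation factor at least 2 at 20 µM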
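Dosing: 20 µM single point. System: human TNAP. Amount: TNAP 1/800 final. Incubation: 30 min, room temperature. Read-out: TNAP activation factor scaled between EDTA and DMSO control wells. Signal: luminescence from CDP-star hydrolysis. Medium: 1 M DEA, pH 9.8, Mg2+, Zn2+. Control set: EDTA negative control, DMSO positive control.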
PMI act satM6P: increases human PMI activity with near-saturating mannose 6-phosphate; P34949; coupled PMI enzyme assay, resazurin fluorescence, 20 min; stronger effect = higher value; 1 = untreated enzyme, 0 = substrate-free blank; activation factor at 20 µM; hit rate 0.34% among 190,000;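 active = activation factor of 2 or more at 20 µM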
Target sequence (P34949 whole entry, looked up): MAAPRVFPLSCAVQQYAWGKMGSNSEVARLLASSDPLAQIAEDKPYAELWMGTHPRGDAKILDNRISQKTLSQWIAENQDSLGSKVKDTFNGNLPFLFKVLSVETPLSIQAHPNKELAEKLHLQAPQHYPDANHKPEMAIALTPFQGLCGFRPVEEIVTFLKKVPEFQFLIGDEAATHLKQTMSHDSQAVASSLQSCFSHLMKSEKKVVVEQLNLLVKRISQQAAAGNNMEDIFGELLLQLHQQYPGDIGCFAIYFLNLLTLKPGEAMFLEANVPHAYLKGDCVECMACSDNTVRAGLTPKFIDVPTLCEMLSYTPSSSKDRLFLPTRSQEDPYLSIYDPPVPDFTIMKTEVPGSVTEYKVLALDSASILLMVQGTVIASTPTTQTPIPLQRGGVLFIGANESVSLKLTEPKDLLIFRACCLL
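Test system: human phosphomannose isomerase with PGI, G6PDH, diaphorase coupling enzymes / Doses: 20 µM compound, 1% DMSO / Times: enzyme reaction with compound 20 min at room temperature / Measured by: Diaphorase-driven resazurin-to-resorufin fluorescence, excitation 544, emission 590 nm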
TNAP inh hi DEA: blocks human TNAP under high phosphate acceptor concentration | purified TNAP, CDP-star luminescence, 1 M DEA | P05186 | inhibition, % at 20 µM | hit rate 0.03% among 200,000;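 active = over 50% inhibition of tissue-nonspecific alkaline phosphatase at 20 µM in the single-dose screen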;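 note: plate controls were DMSO wells for no effect and EDTA-quenched wells as full inhibition for full effect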
PMI act: phosphomannose isomerase (human) activation. activation factor at 20 µM. hit rate 0.005% among 190,000. AID 1214. P34949. purified human PMI, coupled resazurin fluorescence, 20 min; stronger effect = higher value; 1 = vehicle control, 0 substrate-free wells;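 active = activation factor of 2 or more at 20 µM, relative to plate controls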
TNAP inh noacc: blocks human TNAP activity with no phosphate acceptor present. P05186. purified TNAP, CDP-star luminescence, 30 min. inhibition, % at 20 µM. hit rate 0.26% among 200,000. AID 1012;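 active = tissue-nonspecific alkaline phosphatase inhibition above about 50% at 20 µM in the single-dose screen, limit read from the data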;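 note: 0% = DMSO negative control and 100% = EDTA positive control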
An asterisk follows results filed as active.

SMILES | TNAP act hi DEA | PMI act satM6P | TNAP inh hi DEA | PMI act | TNAP inh noacc
O=C1NC(c2ccccc2)Nc2c1sc(=S)n2-c1ccccc1 (configuration not stated) | 1 | 2.2* | -1 | 1.7 | -9
COc1cc(/C=C2\CC/C(=C\c3cc(OC)c(O)c(OC)c3)C2=O)cc(OC)c1O | 0.4 | 0.3 | 57* | 0.4 | 61*
Cn1cccc1-c1cc(C(=O)N/N=C/c2cccc(O)c2)[nH]n1 | 0.9 | 0.9 | 7 | 1 | 96*
CC(C)c1ccccc1NC(=O)COC(=O)c1c2c(nc3ccccc13)CCN(Cc1ccccc1)C2 | 1 | 2.1* | -5 | 1.5 | -11
COc1ccc(/C=N/NC(=O)c2cc(-c3cccn3C)n[nH]2)cc1OC | 1 | 1.1 | 3 | 1.1 | 94*
CCOc1cccc(/C=N/NC(=O)c2cc(-c3cccn3C)n[nH]2)c1O | 1 | 1.1 | -2 | 1 | -170
Cc1sc2nc3ccc(N4CCCC4)nn3c(=O)c2c1C | 1 | 2.2* | 1 | 1.6 | -11
COc1ccc(C2NC(=O)c3sc(=S)n(-c4ccccc4)c3N2)cc1 (configuration not stated) | 1 | 1.5 | -4 | 1.3 | -4
Cc1cccc(NC(=O)c2sc3nc(-c4ccccc4)cn3c2C)n1 | 1 | 0.8 | -3 | 0.8 | -16
CCOC(=O)C(C)On1c(-c2cccc(Cl)c2)nc2ccc([N+](=O)[O-])cc21 (configuration not stated) | 1 | 2* | 2 | 1.6 | -2
CCCCNC(=S)Nc1ccc(C(F)(F)F)cc1 | 1 | 0.9 | -1 | 0.9 | -2
Cc1cccc2cc3c(N)c(C(=O)N4CCOCC4)sc3nc12 | 1 | 2.1* | 1 | 1.3 | -8
O=C(O)c1ccc(N2C(=O)/C(=C/C=C/c3ccccc3)SC2=S)cc1 | 1 | 1 | -4 | 1 | 6
Cc1ccc2nc(N3C(=O)C(O)=C(C(=O)c4cc5ccccc5o4)C3c3cccs3)sc2c1 (configuration not stated) | 1 | 2* | 4 | 1.4 | 9
CCOc1ccccc1NC(=S)N1CCN(c2nc(-c3ccc(F)cc3)cs2)CC1 | 1.1 | 1 | -7 | 0.9 | -15
CCCCCCCN1C2=NCCCN2c2ccccc21 | 1.1 | 1 | -5 | 1 | -12
CSc1nnc(C)c(=O)n1COC(=O)COc1ccc(Cl)cc1 | 1.1 | 1 | -5 | 1.1 | -12
COc1ccc(/C(C)=N/Nc2ccc(C(=O)O)cc2)cc1OC | 1 | 2.5* | 4 | 1.8 | -14
CCc1ccc(C(CNC(=O)c2ccc3c(=O)n(-c4ccccc4F)c(=S)[nH]c3c2)N(C)C)cc1 (configuration not stated) | 1 | 0.9 | -2 | 0.9 | 3
Cc1ccc2nc3ccc(N4CCCCCCC4)nn3c(=O)c2c1 | 1.1 | 1 | -6 | 1 | 3
COC(=O)c1cccn(CC(=O)c2ccc(Cl)cc2Cl)c1=O | 1 | 0.9 | 1 | 1 | -4
CC(C)(C)NC(=O)c1cc(-c2ccccc2)n[nH]1 | 1 | 1.1 | 0 | 0.3 | 92*
N#Cc1ccccc1NC(=O)CSc1ccc([N+](=O)[O-])cn1 | 1 | 2.6* | -4 | 1.8 | -14
COc1ccc(OC)c(/C(C)=N/Nc2ccc(C(=O)O)cc2)c1 | 1 | 1.7 | -1 | 1.5 | -3
O=C(N/N=C/c1ccc(O)c(O)c1)c1cccc(S(=O)(=O)N2CCCCC2)c1 | 0.8 | 1.1 | 18 | 0.8 | 78*
SMILES | TNAP act hi DEA | PMI act satM6P | TNAP inh hi DEA | PMI act | TNAP inh noacc
COc1cc(/C=C2/CCc3ccccc3C2=O)cc(OC)c1OC | 1 | 0.8 | -2 | 0.7 | -6
Cc1c(Cl)cccc1NC(=O)COC(=O)c1c2c(nc3ccccc13)CCN(Cc1ccccc1)C2 | 1 | 0.9 | -4 | 0.9 | -9
COc1cc(/C=C2/CCC/C(=C\c3cc(O)c(OC)c(Cl)c3)C2=O)cc(Cl)c1O | 0.5 | 0.6 | 53* | 0.9 | 52*
O=c1[nH]c(-c2ccc(Cl)cc2)cs1 | 1 | 0.9 | -2 | 0.9 | -12
COc1cc(/C=N/NC(=O)c2cc(-c3ccc4c(c3)OCO4)n[nH]2)ccc1O | 1 | 1.1 | -2 | 1.1 | 87*
COC(=O)c1cc(-c2ccc(OC)c(OC)c2)n[nH]1 | 1 | 0.9 | 0 | 0.9 | 9

Source: PubChem
